Hits are enriched below; roughly 3.5% of the tested compounds scored in any of these assays.
MrgX1 allo act – allosterically activates human MrgX1 receptor signaling; Q96LB2; MrgX1-HEK293, Fluo-4 calcium flux, FDSS; stronger effect = higher value; B-score at 10 µM; 0.63% of 310,000 active; AID 588675;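 active = plate-corrected calcium response at least 3 library SD above typical, normal starting fluorescence, not activating the receptor alone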;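 also: compound read alongside a low EC10 to EC30 dose of BAM8-22 agonist; peak minus trough fluorescence over baseline measured at the second addition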
MrgX1 agonist – agonists of human MrgX1 receptor. 0.44% of 310,000 active. B-score at 10 µM. Q96LB2. MrgX1-HEK293 cells, Fluo-4 calcium fluorescence, agonist mode; stronger effect = higher value. AID 588627;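 active = calcium response B-score plate-corrected fluorescence ratio at least 3 library SD, with starting fluorescence B-score inside 5 SD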
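Material: HEK293 cells stably expressing human MrgX1 receptor | Quantity: 15,000 cells per well | Times: Cells plated overnight, dye loaded 0.5 h 37 °C, 0.5 h room temperature | Measured by: Kinetic Fluo-4 NW fluorescence of intracellular calcium | Control set: Positive and negative controls per plate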
RGS4 block – human RGS4 inhibition; 0.45% of 310,000 active; P49798; AID 463165; HEK293 M3R/RGS4 inducible, Fluo-4 calcium flux; stronger effect = higher value; triggered by carbachol at its EC20; B-score at 10 µM;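 active = B-score, a plate-corrected calcium signal, over three deviations above library mean, with baseline fluorescence within five deviations of library mean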;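 also: RGS4 expression induced by doxycycline in cells with stable M3 receptor; B-score is computed from the integrated fluorescence ratio over baseline after carbachol; higher B-score means a larger calcium signal and so more RGS4 inhibition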
Target sequence (P49798 whole entry, looked up): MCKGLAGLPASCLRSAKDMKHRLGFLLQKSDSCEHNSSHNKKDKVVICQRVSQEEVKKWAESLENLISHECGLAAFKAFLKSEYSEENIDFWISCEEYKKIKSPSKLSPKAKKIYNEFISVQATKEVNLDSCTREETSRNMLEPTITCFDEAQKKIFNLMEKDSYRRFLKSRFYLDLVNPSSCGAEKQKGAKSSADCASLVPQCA
RGS4 pot – RGS4 potentiation or activation. 0.92% of 310,000 active. B-score at 10 µM. HEK293 M3R/inducible RGS4, carbachol calcium flux Fluo4; stronger effect = lower value;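 active = B-score of the integrated calcium signal more than 4 SD below the library mean, with starting fluorescence not abnormally high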;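 also: negative B-score means reduced calcium response which marks RGS4 activation or potentiation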
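Assay system: HEK293 FlpIn-TREx cells, stable M3R, doxycycline-inducible RGS4 / Probe or stimulus: carbachol, ECmax concentration / Times: overnight RGS4 induction, 30 min dye load 37 °C, 20 min compound RT / Signal: kinetic calcium fluorescence imaging with Fluo4-AM dye, 2 µM / Measure: Agonist-evoked peak-minus-minimum fluorescence over baseline, integrated ratio, B score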
MrgX1 antag – human MrgX1 receptor antagonism, primary screen; 1.3% of 310,000 active; AID 588676; MRGX1-HEK293 calcium flux, Fluo-4, BAM8-22 antagonism; stronger effect = lower value; Q96LB2; B-score at 10 µM;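 active = calcium-response B-score plate-corrected more than 3 library SD below zero, starting fluorescence within 5 deviations, no agonist response on first addition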;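 also: peak minus trough fluorescence over baseline after final BAM8-22 challenge near maximal dose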
Numbers stand for hits; i = inactive; nt = no result shown.

SMILES	MrgX1 allo act	MrgX1 agonist	RGS4 block	RGS4 pot	MrgX1 antag
CC1C(c2cccs2)=[N+]([O-])C(C)(C(=O)c2cccs2)N1O (stereo unspecified)	i	i	i	i	i
Cc1c(C(c2ccc(Br)cc2)c2c(O)c3ccccc3oc2=O)c(=O)n(-c2ccccc2)n1C (stereo unspecified)	i	i	i	i	i
CN(C)C=C1C(=O)N(C2CCCCC2)C(=O)N(C2CCCCC2)C1=O	i	52	i	i	i
CCC12CN3CCN(CC(C3)/C1=N/NC(=O)c1ccncc1)C2	i	i	i	i	i
CN1C[C@H](CO)C=C2c3cccc4[nH]cc(c34)C[C@H]21	i	35.6	i	i	i
O=C1NC(=O)C(=Cc2ccc3ccccc3c2)C(=O)N1	i	i	i	i	i
C=C1C2[C@H](OC(C)=O)[C@@H]3CC(=O)[C@]4(C)OC[C@@]3(C)[C@@]4(O)[C@@H](OC(C)=O)[C@H](OC(C)=O)[C@@]2(COC(=O)c2ccccc2)[C@@H](OC(C)=O)C[C@@H]1O (stereo partly specified)	i	i	i	i	-5.39
O=[N+]([O-])c1ccccc1-c1cc(-c2ccccc2)cc(-c2ccccc2)[n+]1Cc1ccccc1Cl	i	i	i	-10.2	-7.01
CSc1ncc(CN2CCCC(C(=O)c3sccc3C)C2)cn1 (stereo unspecified)	i	i	i	i	i
CCOC(=O)c1c(-n2c(C)cc(C=C3C(=O)NC(=S)NC3=O)c2C)sc2c1CCCC2	i	28.3	i	i	i
C=C(C=O)CC1CC(O)[C@]2(C)OC3CC4OC5C[C@]6(C)O[C@]7(C)CCC8OC9C[C@]%10(C)OC%11C(C)=CC(=O)OC%11CC%10OC9C[C@@H](C)C8OC7CC6O[C@]5(C)CC5OC5C4OC3CC2O1 (stereo partly specified)	i	i	i	i	-5.41
COCCN1C(=O)NC(=O)/C(=C\c2ccc(F)cc2)C1=O	i	i	i	i	i
CN=C1CN(O)C(c2ccccc2)=c2cc(Cl)ccc2=N1	9.57	i	i	i	i
CN1CCN(c2ccc([N+](=O)[O-])c(N3CCCCC3)c2)CC1	i	i	i	i	i
O=c1[nH]c(=O)n(CCC2=CCCCC2)c(O)c1C=NCc1cccnc1	i	i	i	i	i
OC(Cn1c2ccccc2c2ccccc21)C[n+]1cccc2ccccc21 (stereo unspecified)	i	i	i	-7.93	i
Cc1cccc(NP(=O)(Oc2ccccc2F)Oc2ccccc2F)c1	i	i	i	-7.78	i
O=[N+]([O-])c1cc(F)c(N2CCCCCC2)cc1N1CCNCC1	i	i	i	i	-5.18
O=C1NC(=S)N(c2ccccc2)C(=O)/C1=C/c1ccco1	i	i	i	i	i
C=C(C)[C@@H]1C2C(=O)O[C@H]1[C@H]1OC(=O)[C@@]34OC3C[C@]2(O)[C@@]14C (stereo partly specified)	i	i	nt	nt	-6.38
O=c1[nH]c(=O)n(C2CCCCC2)c(O)c1/C=C/C=Nc1ccccc1	i	i	i	i	-5.05
CCOC(=O)c1c(C)n(Cc2ccccc2)c2ccc(OCC(O)CNC(C)(C)C)cc12 (stereo unspecified)	i	i	i	i	-4.74
C[C@H]1CC[C@@H]2N(C1)C[C@H]1[C@@H]3C[C@H]4[C@@H](CC(=O)[C@H]5C[C@@H](O)CC[C@@]54C)[C@@H]3CC[C@H]1[C@]2(C)O	i	i	i	i	i
COc1ccc(C(=O)C2CCCN(C3CSCCSC3)C2)cc1OC (stereo unspecified)	i	i	i	-7.48	i
O=c1c2ccccc2nc(-c2cccs2)n1-c1ccccc1	i	i	i	i	i
COc1ccccc1/C=N/N=C(/N)N[N+](=O)[O-]	i	i	i	i	-7.7
CCCCn1c(NS(=O)(=O)c2ccc(C)cc2)c(C(=O)OCC)c2nc3ccccc3nc21	i	i	i	i	i

High-throughput results deposited in PubChem BioAssay by Johns Hopkins Ion Channel Center.
